A short description of data set [1]: Half life in mouse at 3 mg/kg, iv. In kind it is ADME, organism-based. Particulars: in vivo.
Data set [2] in a line: AUC (0 to 8 hrs) in mouse at 3 mg/kg, iv or 20 mg/kg, po. In kind it is ADME, organism-based. The arrangement: dose 3 mg/kg, route iv. Particulars: in vivo.
The target of data set [3] is Epidermal growth factor receptor (Homo sapiens, UniProt P00533, L858R/T790M). Put plainly: biochemical.
A short description of data set [4]: Clearance in mouse at 3 mg/kg, iv. Particulars: in vivo. In kind it is ADME, organism-based.
Data set [5] is described as follows: Oral bioavailability in mouse at 20 mg/kg. As to conditions: in vivo. In kind it is ADME, organism-based.
Data set [6] concerns BaF3. Put plainly: Antiproliferative activity against mouse BaF3 cells harboring EGFR L858R/T790M double mutant assessed as inhibition of cell growth in presence of cetuximab. In kind it is functional, cell-based. Summed up: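 Ba/F3 proliferation assay, second readout: cells co-treated with cetuximab to prevent EGFR dimer formation. Cellular IC50 is reported in μM.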
Data set [7] has as its system BaF3. Put plainly: Antiproliferative activity against mouse BaF3 cells harboring EGFR L858R/T790M double mutant assessed as inhibition of cell growth. In kind it is functional, cell-based. Summed up:
(§1)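 Ba/F3 proliferation assay with the compound alone (single-agent readout, no cetuximab). Cellular IC50 is reported in μM.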

Data set [8] can be described thus: Volume of distribution at steady state in mouse at 3 mg/kg, iv or 20 mg/kg, po. Particulars: in vivo, read-out: Vdss. In kind it is ADME, organism-based.
The test system of data set [9] is BaF3. Put plainly: Antiproliferative activity against mouse BaF3 cells harboring EGFR L858R/T790M/C797S triple mutant assessed as inhibition of cell growth. In kind it is functional, cell-based. A digest of the protocol:
as §1

For data set [10], the system named is NCI-H1975. Put plainly: Antitumor activity against human NCI-H1975 cells harboring EGFR L858R/T790M mutant xenografted in rat assessed as tumor growth inhibition at 25 mg/kg, po administered once daily for 20 days and measured on 35 day. In kind it is functional, organism-based. (Xenograft models place foreign cells or tissue in a host animal.)
The subject of data set [11] is NCI-H1975. Put plainly: Antitumor activity against human NCI-H1975 cells harboring EGFR L858R/T790M mutant xenografted in rat assessed as slower regrowth of tumor at 50 mg/kg, po administered once daily for 20 days and measured on 35 day. In kind it is functional, organism-based.
Data set [12] in a line: Oral bioavailability in rat at 10 mg/kg. In kind it is ADME, organism-based. As to conditions: in vivo.
Data set [13] concerns NCI-H1975. Put plainly: Antitumor activity against human NCI-H1975 cells harboring EGFR L858R/T790M mutant xenografted in rat assessed as slower regrowth of tumor at 50 mg/kg, po administered once daily for 20 days and measured on 35 day.
Data set [14] can be described thus: Half life in rat at 1 mg/kg, iv. In kind it is ADME, organism-based. As to conditions: in vivo.
Data set [15] in a line: Clearance in rat at 1 mg/kg, iv. Particulars: in vivo. In kind it is ADME, organism-based.
Data set [16] deals with NCI-H1975. Put plainly: Antitumor activity against human NCI-H1975 cells harboring EGFR L858R/T790M mutant xenografted in rat assessed as tumor growth inhibition at 50 mg/kg, po administered once daily for 20 days and measured on 35 day. In kind it is functional, organism-based.

pIC50: −log10 of the molar value. The source made the active and inactive calls. No cut-off for these calls is given here.

The source of these data is ChEMBL document CHEMBL5143652, “Quinazolinones as allosteric fourth-generation EGFR inhibitors for the treatment of NSCLC” (Bioorg Med Chem Lett, 2022).

A word on the half-life: it is the time in which the quantity being followed falls by half. Low values mean rapid decline, high ones slow decline. As a reminder, the AUC(0-t) is exposure summed from dosing to a finite time, without extrapolation to infinity. Read a high AUC(0-t) as high exposure. By pIC50 is commonly meant the IC50 on a negative log10 scale, so that one unit is a factor of ten. What is called clearance is the volume of plasma or blood freed of the substance per unit of time. High values mean a high capacity for elimination, low ones a low capacity for elimination.

Epidermal growth factor receptor, sequence (P00533 25-1210 T790M/L858R limits assumed): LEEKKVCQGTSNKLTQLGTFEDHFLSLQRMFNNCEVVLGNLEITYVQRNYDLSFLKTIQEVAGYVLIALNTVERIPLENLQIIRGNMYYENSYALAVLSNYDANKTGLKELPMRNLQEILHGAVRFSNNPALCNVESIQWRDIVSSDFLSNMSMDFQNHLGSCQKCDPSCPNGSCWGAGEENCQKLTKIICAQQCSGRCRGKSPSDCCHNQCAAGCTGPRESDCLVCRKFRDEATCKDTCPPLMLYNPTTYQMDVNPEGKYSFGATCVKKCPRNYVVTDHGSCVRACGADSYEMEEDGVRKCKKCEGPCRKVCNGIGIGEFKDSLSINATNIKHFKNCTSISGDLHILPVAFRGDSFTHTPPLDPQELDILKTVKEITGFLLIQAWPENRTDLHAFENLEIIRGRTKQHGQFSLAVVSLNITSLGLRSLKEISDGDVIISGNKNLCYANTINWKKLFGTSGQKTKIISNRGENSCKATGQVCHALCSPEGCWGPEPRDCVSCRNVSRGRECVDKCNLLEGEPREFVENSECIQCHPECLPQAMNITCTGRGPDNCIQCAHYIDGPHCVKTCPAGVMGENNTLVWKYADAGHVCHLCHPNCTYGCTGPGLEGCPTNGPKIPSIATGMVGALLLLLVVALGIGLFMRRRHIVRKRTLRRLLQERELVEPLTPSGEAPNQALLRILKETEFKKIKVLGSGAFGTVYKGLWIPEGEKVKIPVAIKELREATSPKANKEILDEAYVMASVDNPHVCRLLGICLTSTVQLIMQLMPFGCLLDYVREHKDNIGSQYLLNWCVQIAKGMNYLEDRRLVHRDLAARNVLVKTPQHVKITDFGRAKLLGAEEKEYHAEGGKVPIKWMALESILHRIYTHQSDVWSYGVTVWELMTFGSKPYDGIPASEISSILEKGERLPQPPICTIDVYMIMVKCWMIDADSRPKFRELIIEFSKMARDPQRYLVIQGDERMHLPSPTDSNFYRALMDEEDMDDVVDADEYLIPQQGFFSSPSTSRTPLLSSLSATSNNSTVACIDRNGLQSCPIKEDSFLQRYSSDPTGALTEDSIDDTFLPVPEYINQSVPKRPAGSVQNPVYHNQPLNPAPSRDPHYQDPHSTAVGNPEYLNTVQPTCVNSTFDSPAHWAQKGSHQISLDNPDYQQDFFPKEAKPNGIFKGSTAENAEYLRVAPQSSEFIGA

Take `CN1CCC(c2ccc(-c3ccc4c(c3)C(=O)N(C(C(=O)Nc3nccs3)c3cc(F)ccc3O)C4)cc2)CC1` (configuration not stated): in [1], the half-life was 138 min. In [2], this molecule displayed an AUC(0-t) of 2400 ng·h/mL. The pIC50 in data set [3] was 10.00; in the data set on BaF3 [6], 8.22; with BaF3 [7] it was 7.30. The molecule also had a clearance in [4] of 15.7 mL/min/kg. In data set [5], this molecule gave an F of 15%. In addition, the Vd in [8] worked out at 2.5 L/kg.

`CN1CCC(c2ccc(-c3cc4c(=O)n(C(C(=O)Nc5nccs5)c5ccccc5)cnc4cc3F)cc2)CC1` (configuration not stated): the pIC50 in data set [3] is 8.85; in the data set on BaF3 [9] it was 6.55; in the data set with BaF3 [6], 7.14; with BaF3 [7], 5.52.

For `CN1CCC(c2ccc(-c3ccc4c(=O)n(C(C(=O)Nc5nccs5)c5ccccc5)cnc4c3)cc2)CC1` (configuration not stated), the pIC50 in [3] is 8.24; in the data set with BaF3 [9], 6.05; in the data set with BaF3 [6], 6.65; with BaF3 [7], 5.61.

In the case of `CN1CCC(c2ccc(-c3ccc4ncn(C(C(=O)Nc5nccs5)c5ccccc5)c(=O)c4n3)cc2)CC1` (configuration not stated), the pIC50 in the data set with BaF3 [9] is 7.05; in the data set on BaF3 [6] it was 7.80; with BaF3 [7], 5.77.

Take `CN1CCN(c2ccc(-c3ccc4c(c3)C(=O)N(C(C(=O)Nc3nccs3)c3cccc(F)c3)C4)cc2)CC1` (configuration not stated): the results for the pIC50 (in data set [3]; in the data set with BaF3 [7]) were 8.74 and 5.70, respectively.

`CN1CCC(c2ccc(-c3ccc4c(c3)C(=O)N(C(C(=O)Nc3nccs3)c3cccc(F)c3)C4)cc2)CC1` (configuration not stated) showed a half-life in data set [1] of 186 min. For the same molecule, the AUC(0-t) in [2] came to 1000 ng·h/mL. Further, the pIC50 in [3] is 9.70; in the data set on BaF3 [9] it was 6.82; in the data set with BaF3 [6], 7.70; in the data set on BaF3 [7] it was 5.97. In data set [4], the clearance turned out to be 13.9 mL/min/kg. Moreover, in data set [5], the F was determined as 4%. In addition, the Vd in data set [8] came out at 2.4 L/kg.

In the case of `CN1CCC(c2ccc(-c3ccc4c(=O)n(C(C(=O)Nc5nccs5)c5ccccc5)ccc4c3)cc2)CC1` (configuration not stated), the pIC50 in [3] was 8.92; in the data set with BaF3 [9], 6.30; with BaF3 [6], 7.62; in the data set on BaF3 [7], 5.89.

For the molecule `CN1CCN(c2ccc(-c3ccc4c(=O)n(C(C(=O)Nc5nccs5)c5ccccc5)cnc4c3)cc2)CC1` (configuration not stated), the results for the pIC50 (in data set [3]; in the data set with BaF3 [6]; in the data set with BaF3 [7]) were 8.51, 6.43 and 5.70, respectively.

As for `CN1CCN(c2ccc(-c3ccc4c(c3)C(=O)N(C(C(=O)Nc3nccs3)c3ccccc3)C4)cc2)CC1` (configuration not stated), the results for the pIC50 (in data set [3]; in the data set on BaF3 [6]; in the data set on BaF3 [7]) were 9.05, 7.37 and 5.59, respectively.

`CN1CCN(c2ccc(-c3ccc4c(c3)C(=O)N(C(C(=O)Nc3nccs3)c3cc(F)ccc3O)C4)cc2)CC1` (configuration not stated) showed a half-life in data set [1] of 168 min. Moreover, in data set [2], the AUC(0-t) worked out at 1350 ng·h/mL. Further, the results for the pIC50 (in [3]; in the data set with BaF3 [6]; in the data set with BaF3 [7]) were 9.52, 8.22 and 6.31, respectively. The same molecule registered a clearance in data set [4] of 10.3 mL/min/kg. In [5], this molecule yielded an F of 2%. Further, the Vd in data set [8] amounted to 1.8 L/kg.

For `CN1CCC(c2ccc(-c3ccc4ncn(C(C(=O)Nc5nccs5)c5ccccc5)c(=O)c4c3)cc2)CC1` (configuration not stated), the figures for the pIC50 with BaF3 [9] and in the data set with BaF3 [7] were 7.30 and 6.11, respectively.

`CN1CCN(c2ccc(-c3ccc4c(=O)n(C(C(=O)Nc5nccs5)c5ccccc5)ncc4c3)cc2)CC1` (configuration not stated): the pIC50 with BaF3 [6] was 5.78; in the data set on BaF3 [7], 5.46.

As to `O=C(Nc1nccs1)C(c1cc(F)ccc1O)N1Cc2ccc(-c3ccc(N4CCNCC4)cc3)cc2C1=O` (configuration not stated), the half-life in data set [1] was 180 min. In data set [2], this molecule gave an AUC(0-t) of 2520 ng·h/mL. The molecule further had a clearance in data set [4] of 5 mL/min/kg. Besides, the negative-log IC50 (pIC50) is 7.68 with BaF3 [6] and 6.21 with BaF3 [7]. Besides, the Vd in [8] was 0.6 L/kg.

Turning to `CN1CCN(c2ccc(-c3ccc4cnn(C(C(=O)Nc5nccs5)c5ccccc5)c(=O)c4c3)cc2)CC1` (configuration not stated), the pIC50 in [3] was 7.99; in the data set with BaF3 [6] it was 6.42; in the data set with BaF3 [7] it was 5.67.

Consider `CN1CCC(c2ccc(-c3cnc4ncn(C(C(=O)Nc5nccs5)c5ccccc5)c(=O)c4c3)cc2)CC1` (configuration not stated), for which the pIC50 in data set [3] is 8.72; with BaF3 [9], 6.51; with BaF3 [6], 7.64; in the data set on BaF3 [7], 5.94.

With `CN1CCC(c2ccc(-c3ccc4ncn(C(C(=O)Nc5nccs5)c5ccccc5)c(=O)c4c3F)cc2)CC1` (configuration not stated), the outcome in the data set with NCI-H1975 [10], in the data set with NCI-H1975 [11], with NCI-H1975 [13] and with NCI-H1975 [16] was Active. In [12], the F stood at 24%. In [14], the t1/2 turned out to be 3.5 h. This molecule showed a clearance in [15] of 30 mL/min/kg.

In the case of `CN1CCC(c2ccc(-c3cc(F)c4ncn(C(C(=O)Nc5nccs5)c5ccccc5)c(=O)c4c3)cc2)CC1` (configuration not stated), the pIC50 is 6.82 in the data set with BaF3 [9], 8.00 with BaF3 [6] and 6.09 in the data set on BaF3 [7].

Turning to `CN1CCN(c2ccc(-c3ccc4c(=O)n(C(C(=O)Nc5nccs5)c5ccccc5)ccc4c3)cc2)CC1` (configuration not stated), the figures for the pIC50 (in data set [3]; in the data set with BaF3 [6]; with BaF3 [7]) were 8.47, 7.21 and 5.90, respectively.

On to `CN1CCC(c2ccc(-c3ccc4ccn(C(C(=O)Nc5nccs5)c5ccccc5)c(=O)c4c3)cc2)CC1` (configuration not stated), for which the pIC50 was 8.74 in data set [3], 6.42 in the data set with BaF3 [9], 7.15 in the data set on BaF3 [6] and 5.82 in the data set on BaF3 [7].

As to `CN1CCC(c2ccc(-c3ccc4cnn(C(C(=O)Nc5nccs5)c5ccccc5)c(=O)c4c3)cc2)CC1` (configuration not stated), the pIC50 in the data set on BaF3 [9] was 6.36; in the data set on BaF3 [6], 6.68; in the data set with BaF3 [7] it was 5.81.

With `CN1CCN(c2ccc(-c3ccc4c(c3)C(=O)N(C(C(=O)Nc3nccs3)c3cccc(F)c3)CC4)cc2)CC1` (configuration not stated), the pIC50 in [3] was 8.17; in the data set on BaF3 [6] it was 6.90; in the data set on BaF3 [7], 5.80.

For the molecule `CN1CCC(c2ccc(-c3ccc4c(c3)C(=O)N(C(C(=O)Nc3nccs3)c3cccc(F)c3)CC4)cc2)CC1` (configuration not stated), the pIC50 in data set [3] was 8.49; in the data set with BaF3 [6] it was 7.00; with BaF3 [7], 5.83.

With `CN1CCN(c2ccc(-c3ccc4ncn(C(C(=O)Nc5nccs5)c5ccccc5)c(=O)c4c3)cc2)CC1` (configuration not stated), the pIC50 in data set [3] was 9.05; with BaF3 [6], 7.68; in the data set on BaF3 [7], 5.63.

For the molecule `CN1CCC(c2ccc(-c3ccc4c(c3)CCN(C(C(=O)Nc3nccs3)c3cccc(F)c3)C4=O)cc2)CC1` (configuration not stated), the pIC50 in data set [3] was 8.66; in the data set on BaF3 [7], 5.70.

With `CN1CCC(c2ccc(-c3ccc4c(=O)n(C(C(=O)Nc5nccs5)c5ccccc5)ncc4c3)cc2)CC1` (configuration not stated), the values for the pIC50 (in data set [3]; with BaF3 [9]; in the data set on BaF3 [7]) were 8.01, 6.00 and 5.91, respectively.

`CN1CCN(c2ccc(-c3ccc4ccn(C(C(=O)Nc5nccs5)c5ccccc5)c(=O)c4c3)cc2)CC1` (configuration not stated): in the data set with BaF3 [7], the negative logarithm of the IC50 (pIC50) was 5.73.

`O=C(Nc1nccs1)C(c1cc(F)ccc1O)N1Cc2ccccc2C1=O` (configuration not stated): the pIC50 is 6.66 with BaF3 [6] and less than 5.00 in the data set with BaF3 [7].
